From PubChem BioAssay
A selection: hits, their analogues and other compounds. The true share with any hit is near 2.6%.
INS-1E GSIS act = GLuc luminescence reporter in INS-1E cells, primary screen for activators of glucose-dependent secretion of insulin | 370,000 tested, 0.61% active | INS-1E GLuc reporter insulin secretion, 2-3 h | activation, % at 16.6 µM;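 active = lowest replicate activation of at least 40%, so every replicate reaches that level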;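 also: 0% = median of neutral control wells and 100% = median of IBMX positive control wells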
RAD54 branch = RAD54 (human) branch migration inhibition | Q92698 | RAD54 Holliday junction branch migration, FAM/BHQ fluorescence | inhibition, % at 10.4 µM | 360,000 tested, 0.14% active | AID 602329;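 active = mean normalized replicate activity at least 40 and at least half of replicates scoring 40 or more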;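 also: 0% = median of neutral control wells and 100% = median of positive control wells; inhibitors cause a drop in the FAM fluorescence signal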
RAD52 inh = blocks human RAD52 DNA annealing; recombinant RAD52 DNA annealing, FRET fluorescence; inhibition, % at 18.7 µM; 360,000 tested, 0.46% active;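 active = every replicate showing at least 50% inhibition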
Target sequence (P43351 whole entry, looked up): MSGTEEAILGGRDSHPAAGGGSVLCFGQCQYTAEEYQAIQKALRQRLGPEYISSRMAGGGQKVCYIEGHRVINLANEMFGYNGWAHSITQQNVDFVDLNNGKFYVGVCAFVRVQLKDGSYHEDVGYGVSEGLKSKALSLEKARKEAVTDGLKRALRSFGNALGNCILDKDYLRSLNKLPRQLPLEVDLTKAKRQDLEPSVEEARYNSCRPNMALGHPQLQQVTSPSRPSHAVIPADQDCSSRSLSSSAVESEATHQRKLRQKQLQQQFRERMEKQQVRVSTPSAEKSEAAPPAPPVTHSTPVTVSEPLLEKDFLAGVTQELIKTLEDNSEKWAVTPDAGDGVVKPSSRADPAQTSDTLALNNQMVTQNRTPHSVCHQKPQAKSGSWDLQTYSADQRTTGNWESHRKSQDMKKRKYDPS
E-selectin induc = induces E-selectin expression in human endothelial cells; P16581; HUVEC E-selectin immunofluorescence imaging; normalized: neutral wells 0, TNF-alpha wells 100; activation, % at 7.58 µM; 260,000 tested, 0.37% active;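 active = mean E-selectin-positive cell signal at least 10% of the positive control, reached in at least 60% of replicates, without over 20% cell loss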
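System: HUVEC / Compound: single concentration / Signal: immunofluorescence imaging / Read-out: percent E-selectin-positive cells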
AF4-AF9 inh = MLL-AF4/AF9 protein interaction inhibition. AlphaScreen, biotin-AF4 peptide binding to FLAG-AF9. inhibition, % at 10 µM. 350,000 tested, 0.47% active. AID 651704;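 active = every replicate reaching a set inhibition limit, whatever the replicate mean, cut at about 25% in these data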;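 also: 0% = plate neutral control median and 100% = total signal loss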
rRNA inh HTS = inhibitors of bacterial rRNA selective over humanized ribosomes; 350,000 tested, 1.6% active; GFP signal change (wild-type ribosome), % (test concentration not listed); E. coli WT GFP vs humanized-ribosome RFP mutants, fluorescence, 24 h; stronger effect = lower value; DMSO median 0, no signal -100;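 active = significant combined selectivity score with lowered wild-type GFP, culture density cut under 30%, mutant RFP and density less affected; inactive = any of these conditions unmet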
The depositor's hits bear a star.

`C=C[C@@]1(C)CC(=O)[C@]2(O)[C@@]3(C)[C@@H](O)CCC(C)(C)[C@@H]3[C@H](OC(C)=O)[C@H](O)[C@@]2(C)O1` gave INS-1E GSIS act 84.7*, RAD54 branch -1.3, RAD52 inh -10.2, AF4-AF9 inh -2.8 and rRNA inh HTS 7.0.
`COc1ccc(NC(=O)N2CCCCN3[C@H](CO)[C@@H](c4ccc(C#Cc5ccccn5)cc4)[C@H]3C2)cc1` gave INS-1E GSIS act -8.3 and rRNA inh HTS 5.4.
`O=C(COC(=O)C12CC3CC(CC(Br)(C3)C1)C2)Nc1c(F)cccc1F` gave INS-1E GSIS act -43.9, RAD54 branch 0.3, RAD52 inh -3.2, AF4-AF9 inh 0.0 and rRNA inh HTS -26.6*.
`O=[N+]([O-])c1ccc(S(=O)(=O)c2ccccc2)nc1` gave INS-1E GSIS act 76.6*, RAD54 branch -2.6, RAD52 inh -13.5, E-selectin induc -0.2, AF4-AF9 inh 1.0 and rRNA inh HTS 11.2.
Screening O=C(Cn1cnc2ccccc21)Nc1ccc(SC(F)F)cc1 returned INS-1E GSIS act -21.9, RAD54 branch 3.5, RAD52 inh -6.0, E-selectin induc 2.0, AF4-AF9 inh -2.5 and rRNA inh HTS -54.5.
Screening O=C(C1CCCC1)N1C[C@@H]2N[C@H](C1)C2c1ccc(/C=C/c2ccccc2)cc1 (some centres undefined) returned INS-1E GSIS act -5.1, RAD52 inh 58.0*, E-selectin induc 2.8, AF4-AF9 inh 10.0 and rRNA inh HTS -56.6.
O=C(/C=C/Nc1ccccc1C(F)(F)F)c1ccco1 was read as INS-1E GSIS act 1.2, RAD54 branch -8.5, RAD52 inh -15.3, E-selectin induc 0.7, AF4-AF9 inh 1.9 and rRNA inh HTS -21.6*.
O=C(COc1cc2oc(=O)c3c(c2cc1Cl)CCC3)NCCCn1ccnc1 was read as INS-1E GSIS act 4.9, RAD54 branch 15.5, RAD52 inh 4.2, AF4-AF9 inh -3.2 and rRNA inh HTS -16.9*.
CC1CCC(C(C)C)C(OCC(O)CNC(C)c2ccccc2)C1 (centres undefined) was read as INS-1E GSIS act 199.4*, RAD52 inh 22.1, AF4-AF9 inh 5.2 and rRNA inh HTS -50.0.
CO[C@@H]1CN(C)C(=O)c2cc(NC(=O)Nc3c(C)noc3C)ccc2OC[C@@H](C)N(C(=O)Nc2cccc(Cl)c2)C[C@H]1C was read as INS-1E GSIS act 12.4, RAD54 branch 8.7, RAD52 inh -3.7, E-selectin induc 0.0, AF4-AF9 inh -0.1 and rRNA inh HTS -7.8.
Screening CC(=O)NS(=O)(=O)c1ccc(NC(=O)c2ccc(Cl)cc2[N+](=O)[O-])cc1 returned INS-1E GSIS act -8.1, RAD54 branch -10.7, RAD52 inh 1.0, AF4-AF9 inh 0.6 and rRNA inh HTS 18.5.
Screening N=C1S/C(=C\c2ccco2)C(=O)N1c1ccc2c(c1)OCO2 returned INS-1E GSIS act 40.9, RAD54 branch -2.4, RAD52 inh -10.6, AF4-AF9 inh -2.1 and rRNA inh HTS -42.8*.
For Cc1ccccc1-n1nc2c(c1NC(=O)c1cc3ccccc3oc1=O)CS(=O)(=O)C2 the results were INS-1E GSIS act 53.8*.
`CCOC(=O)C1=C(C)Nc2nc3ccccc3n2C1c1ccc(O)cc1` (centres undefined) gave INS-1E GSIS act 10.6, RAD54 branch -5.5, RAD52 inh -9.4, AF4-AF9 inh -6.0 and rRNA inh HTS 9.4.
Screening CCCNC(=O)Nc1ccc2c(c1)OC[C@H](C)N(Cc1ccc(-c3ccccn3)cc1)C[C@H](C)[C@@H](OC)CN(C)C2=O returned INS-1E GSIS act -15.0, RAD52 inh 6.2, E-selectin induc -0.1, AF4-AF9 inh 2.4 and rRNA inh HTS -4.5.
`O=Cc1[nH]c2ccccc2c1N(C(=O)CCl)c1ccc([N+](=O)[O-])cc1` gave INS-1E GSIS act -26.1, RAD54 branch 3.7, RAD52 inh -2.6, AF4-AF9 inh 5.9 and rRNA inh HTS -55.5*.
`O=C(O)CSCC(=O)Nc1ccc(-c2nc3ccccc3s2)cc1` gave INS-1E GSIS act 4.9, RAD54 branch 0.4, RAD52 inh -23.4, E-selectin induc 0.1, AF4-AF9 inh -6.4 and rRNA inh HTS -18.3.
For O=C(Nc1nc2ccc(F)cc2s1)c1ccc([N+](=O)[O-])o1 the results were RAD54 branch -5.1, RAD52 inh 2.6, E-selectin induc -0.2, AF4-AF9 inh -3.2 and rRNA inh HTS -26.1*.
O=C1O[C@@H](c2ccccc2)[C@@H](c2ccccc2)N2[C@@H](c3ccccc3OCCO)[C@]3(C(=O)Nc4ccc(C#CCCO)cc43)[C@@H](C(=O)N3CCN(c4ncccn4)CC3)[C@H]12 was read as RAD54 branch -1.5, RAD52 inh 76.2* and AF4-AF9 inh -1.0.
For O=C(C1CCOCC1)N1CC(=O)N2[C@H](CO)[C@H](c3ccc(C#CC4CC4)cc3)[C@H]2C1 the results were INS-1E GSIS act -0.6, RAD52 inh -3.9, E-selectin induc -0.2, AF4-AF9 inh -0.4 and rRNA inh HTS 3.0.
Screening COc1ccc(-c2nnn(CC(=O)N3CCN(c4ccc(F)cc4)CC3)n2)cc1 returned INS-1E GSIS act 10.8, RAD54 branch -11.8, RAD52 inh -13.5, E-selectin induc 8.8, AF4-AF9 inh -1.2 and rRNA inh HTS 11.2.
Screening CC(=O)c1ccc(NC(=O)c2ccccc2Sc2ncnc3sc(C)c(C)c23)cc1 returned INS-1E GSIS act -4.1, RAD54 branch 0.1, RAD52 inh -19.7, AF4-AF9 inh 0.5 and rRNA inh HTS -21.6.
Screening O=[N+]([O-])c1ccc(N2CCN(Cc3ccc([N+](=O)[O-])o3)CC2)cc1 returned INS-1E GSIS act 1.6, RAD54 branch 5.5, RAD52 inh -20.0, AF4-AF9 inh 1.4 and rRNA inh HTS -23.0*.
Cc1ccc(S(=O)(=O)Nc2ccc3c(c2)C(=O)N([C@H](C)CO)C[C@@H](C)[C@@H](CN(C)Cc2ccc4c(c2)OCO4)OCCCC[C@@H](C)O3)cc1 was read as INS-1E GSIS act -32.4, RAD54 branch -9.1, RAD52 inh -1.1, E-selectin induc 0.2, AF4-AF9 inh 10.3 and rRNA inh HTS 1.2.
C[C@H](CO)N1C[C@H](C)[C@@H](CN(C)S(=O)(=O)c2ccc(F)cc2)Oc2ncc(-c3ccncc3)cc2C1=O was read as INS-1E GSIS act 28.6, RAD54 branch -12.1, RAD52 inh -1.5, E-selectin induc -0.2, AF4-AF9 inh -2.8 and rRNA inh HTS -3.6.
For O=c1c2ccccc2sn1-c1ccc(F)cc1 the results were INS-1E GSIS act 144.6*, RAD54 branch -3.0, RAD52 inh -22.9, E-selectin induc -0.2, AF4-AF9 inh -30.0 and rRNA inh HTS -3.1.
For CC(=O)c1c(COC(=O)c2ccccc2Cl)nc2ccccc2[n+]1[O-] the results were INS-1E GSIS act -3.5, RAD54 branch 6.4, RAD52 inh -18.4, E-selectin induc 0.1, AF4-AF9 inh 14.2 and rRNA inh HTS -35.1*.
Screening COc1ccc(S(=O)(=O)N[C@@H]2C=C[C@H](CC(=O)N3CCc4ccccc4C3)O[C@H]2CO)cc1 returned INS-1E GSIS act -1.8, RAD54 branch 1.7, RAD52 inh -3.4, E-selectin induc -0.3, AF4-AF9 inh -1.3 and rRNA inh HTS -5.8.
`Cc1ccc(/C=N/N(C)S(=O)(=O)c2ccc(C)cc2)cc1` gave INS-1E GSIS act 2.3, RAD54 branch 3.2, RAD52 inh 1.0, E-selectin induc inconclusive, AF4-AF9 inh -1.4 and rRNA inh HTS 10.8.
